CHT inh: human CHT choline transport inhibition; Q9GZV3; CHT-expressing cells, membrane potential dye, choline response; active compounds read low; B-score at 10 µM; 310,000 compounds, 0.86% hits; AID 488975;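 active means B-score over 3 SD under the library average, and starting fluorescence ratio not unusually high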;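 further: choline stimulus applied at its EC90 after an EC20 pre-addition; B-score computed on integrated fluorescence ratio after choline addition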
KCC2 mod: modulators of human KCC2 chloride dependent transport. 190,000 compounds, 2.2% hits. B-score of Tl+ flux slope (higher = more flux/activation; lower = inhibition) at 10 µM. Q9H2X9. KCC2 cells, thallium flux FluoZin-2 fluorescence. AID 1456;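 active means thallium flux slope and its plate-corrected score both differing from the plate sample mean at a set confidence after two filtering rounds, in either direction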;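 further: slope of fluorescence scaled to starting intensity during 10 to 20 s after thallium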
Rad51 HR inh: Rad51 (human) homologous recombination inhibition; Q06609; hRad51 DNA strand exchange, fluorescence dequenching; inhibition, % at 10 µM; 200,000 compounds, 0.085% hits; AID 1385;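 active means inhibition above 40% at the single screening dose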;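 further: 0% = DMSO control wells and 100% = blanks with heterologous ssDNA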
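Material: Human Rad51 nucleoprotein filaments preassembled on unlabelled ssDNA | Also added: Labelled 47-mer dsDNA for strand exchange | Dosing: Single dose, 10 µM final compound | Schedule: 30-min compound preincubation and 15-min exchange, both room temperature | Technique: Fluorescence dequenching at 485/520 nm | Measure: Percent inhibition relative to plate controls and blanks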
CHT PAM: allosterically activates the human high affinity choline transporter. CHT-expressing cells, membrane potential dye, choline EC20; active compounds read high; LV-AA mutant CHT in HEK293 cells. B-score at 10 µM. Q9GZV3. 310,000 compounds, 0.49% hits;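 active means initial fluorescence not abnormally high and integrated response B-score, plate-corrected, over 3 SD above library mean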
CHT activ conf: confirmation of human choline transporter (CHT) activators | shares compounds with CHT PAM | activation, % at 10 µM | CHT-expressing cells, membrane potential dye fluorescence (FDSS); % of choline EC20–EC90 response window; HEK293 expressing CHT LV-AA mutant; choline added at its EC20 | 2,500 compounds, 91% hits;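 active means primary screen active, with duplicate mean activation above negative control mean plus 3 SD, cut at about 11% in these data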
HEK293 MP dye: CHT activator counter-screen hit in parental HEK293 cells | shares compounds with CHT PAM | membrane potential dye fluorescence (FDSS); measured after EC20 choline addition | ratio readout change at 10 µM, hits read low | 2,500 compounds, 62% hits;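 active means duplicate-averaged ratio beyond 3 SD from buffer wells, up or down, though filed actives are nearly all decreases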
The depositor's hits bear a star; i = inactive; · = no result given. This is a sample that favours compounds with a hit; in the whole collection about 2.6% have one here.

SMILES	CHT inh	KCC2 mod	Rad51 HR inh	CHT PAM	CHT activ conf	HEK293 MP dye
Cc1cc(C)c(C#N)c(SCc2cn3c(C)cccc3n2)n1	i	-2.9	3.9	i	56.5*	-41.6*
C=C(C)CSc1nc2sc3c(c2c(=O)n1C1CCCCC1)CCN(C)C3	i	-0.266	-22.8	6.79*	38.6*	-47.6*
Cc1ccc(-c2cn3c(n2)CCCC3)cc1	i	-0.187	2.4	i	·	·
N#Cc1cc(Sc2ccccn2)c([N+](=O)[O-])cc1C#N	i	0.466	-11.6	i	46.0*	-41.3*
Cc1ccc(S(=O)(=O)N2[C@@H](c3ccc(F)cc3)C(C(=O)O)=CC[C@H]2c2ccc3c(c2)OCO3)cc1	i	·	·	i	·	·
CN1CCCC1=Nc1c2c(nc3ccccc13)N(C)CC2	i	-1.07	·	8.93*	61.1*	-57.2*
CN(C)c1ccc(/C=C/c2cc[n+](C)cc2)cc1	i	-1.69	0.8	6.46*	33.6*	i
COc1ccc(-c2cn3cccnc3n2)cc1F	i	-0.085	-3.6	i	15.0*	-32.9*
CC(C)(C)N(Cc1ccccc1)C(=O)COC(=O)CNC(=O)c1ccco1	i	·	·	i	·	·
CCOC(=O)c1ccc2[nH]c3c(c2c1)CN(C)CC3	i	0.0316	-2.6	6.85*	32.0*	-43.2*
Cc1c(C(O)CN2CCN(Cc3ccc4c(c3)OCO4)CC2)c2ccccc2n1C (stereo unspecified)	i	0.386	7.1	6.82*	31.0*	-27.1*
Nc1nc(N2CCN(C(=O)c3ccco3)CC2)nc2ccc(Br)cc12	i	-1.7	-7.4	i	19.9*	-31.6*
Clc1ccc(-c2cn(-c3ccccc3)c3[n+]2CCS3)cc1	i	0.138	5.5	i	40.8*	-39.9*
O=C(Nc1ccc2ccccc2c1)c1cnccn1	i	·	-3.9	i	·	·
COc1ccc(-c2sc(Nc3ccccc3)n[n+]2-c2ccccc2)cc1Br	i	·	·	i	·	·
CC(C)Sc1ccc([N+](=O)[O-])cc1C(=O)Nc1ccncc1	i	0.00518	3.0	i	·	·
CC[n+]1ccc(C[n+]2ccccc2)c2ccccc21	i	0.344	-5.5	11.4*	84.6*	-87.4*
CCNc1c(NC(C)=O)c(=O)oc2ccccc12	i	0.241	·	i	1.1	i
CN(C(=O)CSc1ncnc2sccc12)c1c(N)n(Cc2ccccc2)c(=O)[nH]c1=O	i	-0.573	14.9	i	·	·
CC(C)C[C@@H](CN(N=O)[C@@H](Cc1ccccc1)CN(C)N=O)N(CCc1ccccc1)N=O	i	-0.415	-7.5	i	·	·
Cc1cc(N2CCN(S(=O)(=O)c3ccccc3)CC2)c2ccccc2n1	i	·	4.2	10.1*	53.3*	-72.7*
CC(C)CSc1nsc(N)n1	i	1.63	-6.0	i	26.6*	i
CCCCCCn1c(CN2CCN(CCO)CC2)nc2c1c(=O)n(C)c(=O)n2C	i	0.668	2.1	8.1*	59.7*	-55.7*
Nc1cccc2nc3ccccc3cc12	i	-0.285	10.6	13.3*	26.7*	-55.3*
Cn1c(=O)c2c3c(sc2n2cnnc12)CCC3	i	-0.00368	-0.9	i	29.6*	-39.3*
SMILES	CHT inh	KCC2 mod	Rad51 HR inh	CHT PAM	CHT activ conf	HEK293 MP dye
COc1ccc([N+](=O)[O-])cc1NC(=O)C1CCCN1S(=O)(=O)c1cccs1 (stereo unspecified)	i	·	·	i	·	·
NC(N)=Nc1nc(-c2ccccc2)c2cc(F)ccc2n1	i	0.78	-4.9	i	28.8*	-47.8*
CC(C)c1nc(N2CCN(C(=O)c3ccco3)CC2)c(C#N)c2c1COC(C)(C)C2	i	·	·	6.64*	22.8*	i
O=C(O)CCc1nn2cnc3sc4c(c3c2nc1=O)CCCC4	i	·	·	i	54.3*	-42.6*
COc1ccc(C(=O)N/N=C/c2ccccn2)cc1OC	i	0.16	-0.3	10.4*	54.2*	-66*
CCc1ccc(OCC(=O)N/N=C/c2cc([N+](=O)[O-])ccc2N2CCOCC2)cc1	i	-0.628	·	i	23.4*	i
CCCN(CC(=O)Nc1ccc(Cl)cc1Cl)C(=O)/C=C/c1cccc([N+](=O)[O-])c1	i	-0.341	-1.5	i	·	·
O=C(Cc1ccc(Cl)cc1)Nc1cccc(-c2nnc(-c3ccco3)o2)c1	i	0.689	-0.8	i	·	·
Cc1cc(OCC(=O)NCCCn2ccnc2)c2c(C)c(C)c(=O)oc2c1	i	·	·	i	40.5*	-63.9*
COc1ccc(-c2nc(CN3CCC(C(=O)NC4CCN(Cc5ccccc5)CC4)CC3)c(C)o2)cc1OC	i	·	·	7.55*	59.7*	-50.7*
NC1=NC[C@H](Cc2ccccc2)N1CC1CCCCC1	i	·	3.3	i	32.0*	i
COc1ccc(OCc2nnc(SCc3ccc(C(=O)O)cc3)o2)cc1	i	0.301	7.0	i	·	·
Cc1ccc(/C=N/NC(=O)c2cccs2)s1	i	0.55	-4.0	i	·	·
Cc1cccc2cc3c(N)c(C(=O)N4CCc5ccccc54)sc3nc12	i	0.193	-175.6	i	26.5*	i
Cc1cc(NC(=O)CSc2nc3cc(Cl)ccc3s2)no1	i	0.854	-0.9	i	·	·
CCCC12C(=O)C(C)(C(c3ccccc3)=C1c1ccccc1)C1C(=O)N(c3ccc(C)cc3)C(=O)C12 (stereo unspecified)	i	-0.501	-34.4	i	·	·
O=C(c1nc2ccccn2c1CN1CCCC(O)C1)N1CCN(C2CCCCC2)CC1 (stereo unspecified)	i	·	·	i	74.6*	-57.3*
CCC(OC(=O)c1ccco1)C(=O)NC1CCCC1 (stereo unspecified)	i	·	·	i	·	·
CC(C)(C)NC(=O)c1oc2ccccc2c1COc1ccccc1	i	-1.13	·	i	32.8*	i
CCCOc1ccc(NC(=O)c2c(-c3ccccc3)noc2C)cc1	i	0.175	7.6	i	·	·
COc1ccc(Nc2nnc(SCC(=O)N3CC(=O)Nc4ccccc43)s2)cc1	i	-1.72	·	i	·	·
O=C(NC1CCCc2c1cnn2-c1ccc(F)cc1F)c1csnn1 (stereo unspecified)	i	·	·	i	·	·
Fc1ccc(NC(=S)Nc2cccnc2)c(Cl)c1	i	0.442	-1.7	i	·	·
CN1CC[n+]2cnc3ccccc3c21	i	1.03	7.7	12.1*	78.5*	-72.5*
CCOc1ccc(C(=O)Nc2cccc(-c3nc4ccccc4[nH]3)c2C)cc1[N+](=O)[O-]	i	-0.71	·	i	·	·

Compound activity from PubChem BioAssay.
